Results as given in ChEMBL document CHEMBL5715941, “AZD1152, a selective inhibitor of Aurora B kinase, inhibits human tumor xenograft growth by inducing apoptosis” (Clin Cancer Res, 2007).
Active and inactive are the calls of the source.

Key:
SW-620 [1] = assay: Induction of polyploidy in human SW620 cells at 300 nmol/L incubated for 48 hrs by flow cytometry analysis; type: functional, cell-based
Method in brief: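 SW620 cells were grown in L-15 with 10% heat-inactivated FCS at 37°C without CO2. They were exposed to AZD1152-HQPA for 0, 24 or 48 h, fixed in 70% ethanol at −20°C overnight, stained with propidium iodide (10 µg/mL) plus RNase (100 µg/mL), and DNA content was read by flow cytometry.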

SW-620 [2] = assay: Antitumor activity against human SW620 cells xenografted in Swiss nude mouse assessed as reduction in proportion of PhH3-positive cells within the G2-M phase at 70 mg/kg/day, sc measured over 48 hrs by flow cytometry analysis; type: functional, organism-based
Method in brief: (§1)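 Male nude mice with palpable s.c. SW620 tumors (n = 4/group) received AZD1152 (0.5-150 mg/kg/d) or vehicle by constant 48-h s.c. mini-pump infusion. Tumors were then excised, fixed and disaggregated. Flow cytometry with propidium iodide gave DNA content (2N, 4N, >4N), and rabbit anti-PhH3 with fluorescein anti-rabbit IgG gave PhH3-positive cells (%).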

SW-620 [3] = assay: Antitumor activity against human SW620 cells xenografted in Swiss nude mouse assessed as inhibition in PhH3 level at 0.5 mg/kg/day, sc measured over 48 hrs by flow cytometry analysis relative to control; type: functional; method in brief: as §1
SW-620 [4] = assay: Antitumor activity against human SW620 cells xenografted in immunodeficient Swiss athymic mouse assessed as inhibition of tumor volume at 25 mg/kg/day, sc for 48 hrs on days 7 to 9 and measured on day 23 relative to control; type: functional; details: SW-620, 408 h, time 17 day
Method in brief: (§2)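 Male Swiss athymic nude mice, 8-12 wk; tumor cells (1×10^6-1×10^7, 50:50 Matrigel) implanted s.c. on flank. Randomized (n = 8-11) at 0.2-0.5 cm3. AZD1152 in Tris buffer pH 9, or vehicle (0.3 mol/L Tris), by 48-h s.c. osmotic mini-pump infusion (two 24-h pumps in sequence). Caliper volumes up to 3×/week; growth inhibition from change in control vs treated volume; one-tailed t test.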

SW-620 [5] = assay: Antitumor activity against human SW620 cells xenografted in immunodeficient Swiss athymic mouse assessed as maximum inhibition of tumor volume at 25 mg/kg/day, ip for 4 days on days 6 to 9 and measured on day 13 relative to control; type: functional; details: SW-620, 192 h, time 8 day
Method in brief: (§3)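 Male Swiss nude mice bearing s.c. flank SW620 xenografts (cells in Matrigel), randomized (n = 8-11) at 0.2-0.3 cm3. AZD1152 in Tris buffer pH 9, or vehicle, given as a once-daily i.v. or i.p. bolus. Caliper volumes up to 3×/week; inhibition from change in control vs treated volume; one-tailed t test.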

SW-620 [6] = assay: Antitumor activity against human SW620 cells xenografted in immunodeficient Swiss athymic mouse assessed as maximum inhibition of tumor volume at 25 mg/kg/day, iv for 3 days on days 6 to 8 and measured on day 13 relative to control; type: functional; details: SW-620, 192 h, time 8 day; method in brief: as §3
SW-620 [7] = assay: Antitumor activity against human SW620 cells xenografted in immunodeficient Swiss athymic mouse assessed as inhibition of tumor volume at 25 mg/kg/day, iv for 3 days on days 6 to 8 and measured on day 24 relative to control; type: functional; details: SW-620, 456 h, time 19 day; method in brief: as §3
HCT-116 [8] = assay: Antitumor activity against human HCT-116 cells xenografted in immunodeficient Swiss athymic mouse assessed as maximum inhibition of tumor volume at 150 mg/kg/day, sc for 48 hrs on days 11 to 13 and measured on day 18 relative to control; type: functional; details: HCT-116, 192 h, time 8 day; method in brief: as §2
HCT-116 [9] = assay: Antitumor activity against human HCT-116 cells xenografted in immunodeficient Swiss athymic mouse assessed as inhibition of tumor volume at 150 mg/kg/day, sc for 48 hrs on days 11 to 13 and measured on day 25 relative to control; type: functional; details: HCT-116, 360 h, time 15 day; method in brief: as §2
A549 [10] = assay: Antitumor activity against human A549 cells xenografted in immunodeficient Swiss athymic mouse assessed as maximum inhibition of tumor volume at 150 mg/kg/day, sc for 48 hrs on days 13 to 15 and measured on day 26 relative to control; type: functional; details: A549, 336 h, time 14 day; method in brief: as §2
A549 [11] = assay: Antitumor activity against human A549 cells xenografted in immunodeficient Swiss athymic mouse assessed as inhibition of tumor volume at 150 mg/kg/day, sc for 48 hrs on days 13 to 15 and measured on day 29 relative to control; type: functional; details: A549, 408 h, time 17 day; method in brief: as §2
A549 [12] = assay: Antitumor activity against human A549 cells xenografted in immunodeficient Swiss athymic mouse assessed as maximum inhibition of tumor volume at 25 mg/kg/day, sc for 48 hrs on days 13 to 15 and measured on day 15 relative to control; type: functional; details: A549, 72 h, time 3 day; method in brief: as §2
Calu-6 = assay: Antitumor activity against human Calu-6 cells xenografted in immunodeficient Swiss athymic mouse assessed as maximum inhibition of tumor volume at 150 mg/kg/day, sc for 48 hrs on days 20 to 22 and measured on day 29 relative to control; type: functional; details: Calu-6, 240 h, time 10 day; method in brief: as §2
SW-620 [13] = assay: Antitumor activity against human SW620 cells xenografted in nude athymic rat assessed as tumor growth inhibition at 25 mg/kg/day, iv for 4 consecutive days and measured at 8 day relative to control; type: functional; details: SW-620, 192 h
Method in brief: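 Male nude rats with established SW620 xenografts, randomized at 0.5-1 cm3, received vehicle or AZD1152 (25 mg/kg, in Tris pH 9) as a once-daily i.v. bolus for 4 consecutive days. Tumor volume was measured by caliper (n = 10); growth inhibition relative to vehicle.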

SW-620 [14] = assay: Antitumor activity against human SW620 cells xenografted in nude athymic rat assessed as high degree of pleomorphism at 25 mg/kg/day, iv for 4 consecutive days and measured on 5 day by H&E staining based immunohistochemistry analysis; type: functional, organism-based
Method in brief: (§4)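 Nude rats bearing SW620 tumors were dosed i.v. with AZD1152 at 25 mg/kg/d or with vehicle on days 1-4. Subgroups (n = 3) were killed at set days. Tumor and bone marrow sections were H&E-stained and examined histologically.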

SW-620 [15] = assay: Antitumor activity against human SW620 cells xenografted in nude athymic rat assessed as morphologic change at 25 mg/kg/day, iv for 4 consecutive days and measured on 5 day by H&E staining based immunohistochemistry analysis; type: functional, organism-based; method in brief: as §4
SW-620 [16] = assay: Antitumor activity against human SW620 cells xenografted in nude athymic rat assessed as increase in cleaved caspase-3 at 25 mg/kg/day, iv for 4 consecutive days and measured on 9 day by H&E staining based immunohistochemistry analysis; type: functional, organism-based
Method in brief: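 Nude rats bearing SW620 tumors received i.v. AZD1152 at 25 mg/kg/d or vehicle on days 1-4 (n = 3 per time point). Tumor sections were immunostained for cleaved caspase-3 (HRP polymer). The percentage area of brown staining per field was quantified by color-threshold image analysis over six fields per section at ×20.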

SW-620 [17] = assay: Antitumor activity against human SW620 cells xenografted in nude athymic rat assessed as reduction in total cellular content at 25 mg/kg/day, iv for 4 consecutive days and measured on 5 day by H&E staining based immunohistochemistry analysis; type: functional, organism-based; method in brief: as §4
SW-620 [18] = assay: Antitumor activity against human SW620 cells xenografted in nude athymic rat assessed as myelosuppression at 25 mg/kg/day, iv for 4 consecutive days by flow cytometric analysis; type: functional, organism-based; details: time 4.0 day

Question: What does the source list for CCN(CCCOc1ccc2c(Nc3cc(CC(=O)Nc4cccc(F)c4)[nH]n3)ncnc2c1)CCOP(=O)(O)O [BARASERTIB]?
Answer: Activity (SW-620 [1]): Active; Activity (SW-620 [2]): Active; inhibition in vivo at 0.5 mg/kg/day (SW-620 [3]): 52%; inhibition in vivo at 25 mg/kg/day (SW-620 [4]): 49%; inhibition in vivo at 25 mg/kg/day (SW-620 [5]): 65%; inhibition in vivo at 25 mg/kg/day (SW-620 [6]): 91%; inhibition in vivo at 25 mg/kg/day (SW-620 [7]): 47%; inhibition in vivo at 150 mg/kg/day (HCT-116 [8]): 93%; inhibition in vivo at 150 mg/kg/day (HCT-116 [9]): 74%; inhibition in vivo at 150 mg/kg/day (A549 [10]): 79%; inhibition in vivo at 150 mg/kg/day (A549 [11]): 69%; inhibition in vivo at 25 mg/kg/day (A549 [12]): 74%; inhibition in vivo at 150 mg/kg/day (Calu-6): 67%; inhibition in vivo at 25 mg/kg/day (SW-620 [13]): 93%; Activity (SW-620 [14]): Active; Activity (SW-620 [15]): Active; Activity (SW-620 [16]): Active; Activity (SW-620 [17]): Active; Activity (SW-620 [18]): Active
